Screening results: PubChem, several laboratories
Mdm2 ligase inh: inhibitors of human Mdm2 E3 ubiquitin ligase; Q00987; cell-based MDM2 ubiquitination luciferase reporter, 2 h; 0 = plate control, 100 = twice control, blank-subtracted; signal enhancement, % at 5 µM; 210,000 compounds, 0.11% hits; AID 1230;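 active = signal enhancement of 30% or more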;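 also: luminescence tracks abundance of the self-degrading MDM2-luciferase fusion protein; higher signal means inhibition of MDM2 E3 ligase activity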
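Test system: mammalian cells stably expressing self-ubiquitinating, self-degrading MDM2 E3–luciferase fusion; Amount: 2000 cells in each well; Medium: DMEM; Schedule: 4 h settle plus 2 h compound, 37 °C; Technique: SteadyLite luciferase luminescence after 15 min room-temperature reagent incubation; Benchmarks: plate control and blank wells.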
Hck-Nef inh: human Hck-Nef kinase inhibition; inhibition, % at 20 µM; Recombinant Hck-YEEI plus Nef, Z-Lyte FRET kinase assay; 220,000 compounds, 0.68% hits; P08631;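 active = Hck-Nef kinase inhibition above about 50%, limit read from the data; inactive = inhibition below that limit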;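 also: 0% = DMSO with Hck plus Nef and 100% = Hck alone without Nef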
Target sequence (P08631 whole entry, looked up): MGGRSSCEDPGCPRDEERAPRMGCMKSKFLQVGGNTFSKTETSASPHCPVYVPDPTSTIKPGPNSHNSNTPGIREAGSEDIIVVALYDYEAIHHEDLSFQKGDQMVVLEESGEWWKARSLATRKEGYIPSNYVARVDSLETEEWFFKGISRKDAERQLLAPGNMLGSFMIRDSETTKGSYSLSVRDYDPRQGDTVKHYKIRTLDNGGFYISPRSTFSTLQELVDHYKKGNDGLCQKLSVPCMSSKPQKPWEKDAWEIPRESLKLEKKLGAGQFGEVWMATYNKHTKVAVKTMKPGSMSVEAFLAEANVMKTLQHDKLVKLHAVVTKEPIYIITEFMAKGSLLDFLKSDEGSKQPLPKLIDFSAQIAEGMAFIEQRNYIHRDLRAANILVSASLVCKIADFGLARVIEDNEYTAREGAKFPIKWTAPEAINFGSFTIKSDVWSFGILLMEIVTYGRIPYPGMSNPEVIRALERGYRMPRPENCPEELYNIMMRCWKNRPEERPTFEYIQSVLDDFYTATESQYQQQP
TAG inh: inhibitors of triacylglycerol accumulation; AID 651582; inhibition, % at 12.5 µM; 230,000 compounds, 0.66% hits; H9c2 cells, Nile Red lipid (TAG) fluorescence; cells loaded with 200 µM oleic acid;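 active = pattern-corrected inhibition of lipid staining of at least 50% with the nuclear-stain viability signal not falling by more than 50%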;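 also: 0% = DMSO wells and 100% = triacsin C control wells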
Rad51 HR inh: Rad51 (human) homologous recombination inhibition. 200,000 compounds, 0.085% hits. Q06609. inhibition, % at 10 µM. hRad51 DNA strand exchange, fluorescence dequenching. AID 1385;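 active = inhibition above 40% at the single screening dose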;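 also: 0% = DMSO control wells and 100% = blanks with heterologous ssDNA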
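material = hRad51 filaments on single-stranded DNA | reagent = Donor/quencher-labelled 47-bp dsDNA substrate | compound = 10 µM final, single point | schedule = strand-exchange reaction 15 min at room temperature | measured by = fluorescein emission 520 nm, excitation 485 nm | read-out basis = % inhibition versus plate control and blank means | benchmarks = plate controls and plate blanks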
PKD1 inh: blocks activity of human protein kinase D1; Q15139; PKD1 kinase fluorescence polarization assay; inhibition, % (concentration not given with the values); 200,000 compounds, 0.056% hits; in the data active = inhibition above about 50%
PERK inh: inhibitors of human PERK kinase | AID 1416 | CHO PERK-DD fusion, SEAP luminescence translation reporter | 220,000 compounds, 0.17% hits | Q9NZJ5 | inhibition, % at 5.6 µM;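 active = inhibition above the mean inhibition of all tested compounds plus 3 SD, set separately per screening campaign, cut at about 2.9% in these data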;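 also: PERK kinase domain activated by AP20187 dimerizer at 100 nM; 0% = DMSO with dimerizer and 100% = rapamycin at 8.4 µM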
Numbers without * were called inactive; x = no result shown. Shown are actives, neighbours in structure and some others; about 1.3% of the full set was active somewhere.

SMILES	Mdm2 ligase inh	Hck-Nef inh	TAG inh	Rad51 HR inh	PKD1 inh	PERK inh
CN1CCC(N(C)C(=O)/C(C#N)=C/c2ccc(OC(F)F)cc2)CC1	x	17	2	45*	x	1
CN(C)CCCN(C(=O)CCc1ccccc1)c1nc2ccc(Br)cc2s1	-7	22	98*	-4	-10	1
O=C(Nc1ccc(-c2nc3ccccc3s2)c(O)c1)C1=COCCO1	-48	67*	x	5	-7	1
CCc1ccccc1Oc1nc(NCCOC)nc2cc(-c3ccccc3)sc12	x	x	-1	x	x	x
Cc1ccc(C=C2C(Cl)=C(Cl)C(Cl)=C2Cl)cc1	49*	-10	x	-3	x	2
O=C(CC1C(=O)NCCN1Cc1cccc(Oc2ccccc2)c1)NCCCn1cccn1 (stereo unspecified)	-18	-9	-5	x	-5	2
CC1=CC(=C2N=C(c3ccccc3)OC2=O)C=C(C)O1	-10	2	x	6	2	2.9*
CCC(=O)NNC(=O)CCC(=O)Nc1cccc(Cl)c1C	-4	-25	0	1	-6	3.0*
CCCN(C1CCS(=O)(=O)C1)S(=O)(=O)c1ccc(F)cc1 (stereo unspecified)	x	x	-11	x	x	x
Cc1ccccc1NC(=O)CSC(N)=O	-8	0	-1	-7	-17	3.1*
CCN1C(=O)[C@H]2[C@@H](c3ccc(-c4cccc(Cl)c4)c(OC)c3)N[C@@](CC(C)C)(C(=O)OC)[C@H]2C1=O	x	x	70*	x	x	x
Nc1nc(CCl)nc(Nc2ccc3ccccc3c2)n1	-28	21	79*	-6	x	-2
O=C(OCC(=O)N1CCCCCC1)c1cccc(Cl)c1	x	x	4	x	x	x
C=CCOc1cccc(C2C(C(=O)c3ccco3)=C(O)C(=O)N2CCN(CC)CC)c1 (stereo unspecified)	-7	-1	-27	8	-11	1
CC(C)CC(NC(=O)C(COC(C)(C)C)NC(=O)C(Cc1ccc(O)cc1)NC(=O)C(CO)NC(=O)C(Cc1c[nH]c2ccccc12)NC(=O)C(Cc1cnc[nH]1)NC(=O)C1CCC(=O)N1)C(=O)N[C@@H](CCCN=C(N)N)C(=O)N1CCCC1C(=O)NNC(N)=O (stereo partly specified)	x	x	x	0	x	x
C#CCOCCOCCOCCNc1nc(N2CCN(C(=O)CCCCCCCCCCNC(=O)[C@H](CCCCN)n3cc(C)nn3)CC2)nc(N2CCN(C(=O)CCCCCCCCCCNC(=O)[C@@H]([C@H](C)CC)n3cc(CCCCCN)nn3)CC2)n1	x	x	75*	x	x	x
COc1ccc(NS(=O)(=O)c2cc(C(=O)N3CCC3)ccc2C)cc1	x	x	-11	x	x	x
Cn1nnnc1Sc1ncnc2scc(-c3cccc(Br)c3)c12	x	x	67*	x	x	x
O=c1c(Br)c(Br)cnn1-c1ccccc1	-5	1	90*	16	-2	1
Cc1ccc2nc3c(cc(C#N)c(=O)n3CC3CCCO3)c(=O)n2c1 (stereo unspecified)	2	189*	x	-2	-14	1
COc1ccc(NC(=O)C[C@H]2C(=O)N(c3ccc(OC)cc3)C[C@@H]2C)cc1	x	x	-5	x	x	x
CCOC(=O)c1cc2c(=O)n3ccccc3nc2n(CCCOC)c1=NC(=O)C(C)(C)C	2	159*	7	1	-3	0
CCCCc1ccc(NC2=NCC(=O)N2CCc2ccccc2)cc1	-1	17	2	3	-7	0
Cc1ccc(S(=O)(=O)N2CCOCC2)cc1NC(=O)COC(=O)C1=COCCO1	x	x	9	x	x	x
CCCc1nc2ccccc2c(=O)n1N	-14	0	13	-6	6	3.6*
SMILES	Mdm2 ligase inh	Hck-Nef inh	TAG inh	Rad51 HR inh	PKD1 inh	PERK inh
N#Cc1c(NC(=O)C2CCCO2)sc2c1CCCCCC2 (stereo unspecified)	2	2	x	x	-7	-1
O=C(CSc1nnc(-c2ccccc2)o1)n1c2c(c3ccccc31)CCCC2	-4	2	x	-2	-8	2
CC(=O)c1ccc(N/N=C(/C(N)=O)C2=NC(C)(C)Cc3ccccc32)cc1	-12	72*	x	x	1	-1
CCN(C(=O)CO/N=C/c1ccc(OC)cc1OC)c1c(N)n(Cc2ccccc2)c(=O)[nH]c1=O	x	x	3	x	x	x
CC1CCCC(C)N1C(=O)Nc1cccc(Cl)c1 (stereo unspecified)	-16	3	x	-4	3	2.9*
CCOc1cc(/C=N/NC(=O)C(O)(c2ccccc2)c2ccccc2)ccc1OC(=O)c1ccco1	x	x	-10	x	x	x
Cc1ccc(S(=O)(=O)N2CCN(C(=O)Cn3nc(C)c([N+](=O)[O-])c3C)CC2)cc1	x	x	16	x	x	x
CCO[C@H]1OC(C(=O)O)=C[C@@H](C)[C@@H]1CCCO	x	2	-7	-12	9	2
COc1cc(C(=O)OCC(=O)c2cc(C)n(CC3CCCO3)c2C)ccc1OCC(=O)N1CCOCC1 (stereo unspecified)	x	x	-7	x	x	x
NC(Cc1ccc(C(F)(F)F)cc1)c1csc(NC(=O)Nc2ccccc2)n1 (stereo unspecified)	x	x	28	x	x	x
CN1C(C(=O)NCc2cccc(Br)c2)CC2Cn3c(nc4cc5ccccc5cc43)C21 (stereo unspecified)	31*	26	-3	5	x	x
Cc1sc(NC(=O)CCCC(=O)O)c(C(N)=O)c1-c1ccccc1	x	102*	2	x	3	0
COc1ccc(Nc2nnc(C)c(=O)[nH]2)c(OC)c1	-6	25	11	23	x	4.2*
O=C(O)c1cc(C(=O)C2CCCCC2)c[nH]1	-16	22	6	-1	112*	0
OC(COc1ccc2c(c1)CCC2)Cn1cnc2ccccc21 (stereo unspecified)	-12	3	-22	128*	1	0
CS(=O)(=O)c1sc(C#N)c2c1C(=O)CC(c1ccccc1)C2 (stereo unspecified)	-19	-26	93*	-7	x	1
O=C(O)CC(C(=O)O)N1C(=O)/C(=C/C=C/c2ccco2)SC1=S (stereo unspecified)	-7	71*	5	x	x	2
CCn1cc([N+](=O)[O-])c(C(=O)N2N=C(c3ccc(Cl)c(Cl)c3)CC2c2ccccc2O)n1 (stereo unspecified)	-2	25	32	-2	-4	-1
CCC(C)(C)c1ccc(Oc2ccc(N)cc2)cc1	-37	18	69*	-7	0	-1
O=C(NCCCCO)c1ccc2c3c(cccc13)CC2	-2	0	-34	19	2	2
Cc1cccc(C(=O)N(Cc2ccc(C)o2)C2CCS(=O)(=O)C2)c1 (stereo unspecified)	x	x	-15	x	x	x
Cc1cccc(N2C(=O)CC(N3CCN(c4ccccc4)CC3)C2=O)c1 (stereo unspecified)	-3	1	x	3	10	0
COc1ccc2[nH]c3c(N4CC(C)OC(C)C4)ncnc3c2c1 (stereo unspecified)	35*	-1	x	2	2	-3
CCOc1cc(/C=C(/C#N)c2nc3ccccc3[nH]2)ccc1OCc1ccc(C(=O)O)o1	-21	64*	x	-2	-8	2
